Entries after “also recorded” stand apart in the source; their conditions may differ. Structures can show the parent of a compound that is named as a salt.
Tests used:
human RXRα = target: T1, human RXRα (Homo sapiens, UniProt P19793); experiment: RXRE-luciferase reporter gene assay; format: cell-based; conditions: for Max IR: maximum induction ratio observed: compounds tested at variable concentrations
T1 sequence (P19793 1-462): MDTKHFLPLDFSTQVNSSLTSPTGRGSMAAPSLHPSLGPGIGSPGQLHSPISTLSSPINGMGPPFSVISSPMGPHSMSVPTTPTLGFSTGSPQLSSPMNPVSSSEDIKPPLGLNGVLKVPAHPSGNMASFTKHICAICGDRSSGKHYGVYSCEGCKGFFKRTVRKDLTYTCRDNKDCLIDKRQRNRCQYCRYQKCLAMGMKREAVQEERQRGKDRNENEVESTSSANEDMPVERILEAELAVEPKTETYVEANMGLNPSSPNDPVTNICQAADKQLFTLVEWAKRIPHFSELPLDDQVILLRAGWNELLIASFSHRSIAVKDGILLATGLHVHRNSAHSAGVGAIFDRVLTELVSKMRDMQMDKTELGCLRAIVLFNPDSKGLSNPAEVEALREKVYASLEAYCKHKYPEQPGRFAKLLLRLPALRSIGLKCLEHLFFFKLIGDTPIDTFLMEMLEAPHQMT

VDR [1] = target: T2, VDR (Homo sapiens, UniProt P11473); experiment: VDR ultrafiltration affinity assay; format: binding
T2 sequence (P11473 1-427): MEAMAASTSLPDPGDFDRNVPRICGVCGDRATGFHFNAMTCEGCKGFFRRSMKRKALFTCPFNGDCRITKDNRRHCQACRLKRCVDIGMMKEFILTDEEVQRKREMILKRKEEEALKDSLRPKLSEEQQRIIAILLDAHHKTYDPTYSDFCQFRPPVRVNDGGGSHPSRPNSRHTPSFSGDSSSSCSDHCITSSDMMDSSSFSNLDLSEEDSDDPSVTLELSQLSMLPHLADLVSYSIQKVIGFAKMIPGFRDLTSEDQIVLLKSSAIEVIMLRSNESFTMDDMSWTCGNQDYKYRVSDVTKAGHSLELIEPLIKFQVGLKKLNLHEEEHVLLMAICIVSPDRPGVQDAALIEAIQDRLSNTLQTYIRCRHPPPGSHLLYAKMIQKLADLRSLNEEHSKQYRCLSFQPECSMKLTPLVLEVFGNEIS
Summary of the method: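 Commercial VDR in storage buffer incubated with test ligand for 30 min at 37 °C, dark, shaking. Ultrafiltered at 12,000 × g, 4 °C, rinsed with ice-cold 50 mM ammonium acetate, 0.1 mM NaCl, pH 8.0. Bound ligand released in methanol with genistein internal standard, dried under N2, analysed by LC-ion trap TOF MS, both polarities, m/z 100–1500. Controls were boiled hVDR or no protein, with lithocholic acid and curcumin as positives.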

COS-1 cells = experiment: % Cell Survival; format: cell-based; conditions: concentration not given
[2] = cited from earlier work
VDR [3] = target: T2, VDR; experiment: Competitive binding against curcumin for VDR; conditions: equimolar concentration
[4] = test system: MCF-7 breast cancer cells; conditions: cited from earlier work

| SMILES | RXR activity in words (active / inactive) (human RXRα) | Positive VDR signal (VDR [1]) | also measured |
| --- | --- | --- | --- |
| CN(C)CCCn1c2c(c3ccc(N)cc3c1=O)C(=O)c1ccccc1-2 [Compound 121, 3-Amino-6-(3-(dimethylamino)propyl)-5H-indeno[1,2-c]isoquinoline-5,11(6H)-dione] | high activity | 2011978 |  |
| CNCCCn1c2c(c3ccc(N)cc3c1=O)C(=O)c1ccccc1-2 [Compound 126] | high activity | 2155086 |  |
| CCOC(=O)CNc1ccc2c3c(n(CCCN)c(=O)c2c1)-c1ccccc1C3=O [Compound 62] |  | 152467 |  |
| NCCCCCCn1c2c(c3ccccc3c1=O)C(=O)c1ccccc1-2 [Compound 82] |  | 9397620 |  |
| NCCCn1c2c(c3ccccc3c1=O)C(=O)c1ccccc1-2 [Compound 79] | high activity | 4013179 | EC50 (human RXRα): 10.2 µM; % Cell Survival (COS-1 cells; Table 3): 52.5% |
| Cl.NCCCn1c2c(c3ccc(N)cc3c1=O)Cc1ccccc1-2 [Compound 124, 3-Amino-6-(3-aminopropyl)-6,11-dihydro-5H-indeno[1,2-c]isoquinolin-5-one] | good activity | 1422175 |  |
| NCCCn1c2c(c3ccc(N)cc3c1=O)C(=O)c1ccccc1-2 [Compound 3, 3-Amino-6-(3'-aminopropyl)-5H-indeno[1,2-c]isoquinoline-5,11-(6H)dione] | high activity | 1903415 | metabolism of the ketone group [2]: metabolized to an alcohol, which renders the compound inactive; competition with curcumin for binding to VDR (VDR [3]): did not compete; apoptosis in MCF-7 cells [4]: induce apoptosis in MCF-7 breast cancer cells in a dose-dependent manner |
| CC(=O)Nc1ccc2c3c(n(CCCN)c(=O)c2c1)-c1ccccc1C3=O [Compound 131] |  | 4875144 |  |
| CC(=O)Nc1ccc2c3c(n(CCCO)c(=O)c2c1)-c1ccccc1C3=O [Compound 132] | inactive |  | Max IR: maximum induction ratio observed (human RXRα): NA (NA: Max IR not determined because IR < 2.); % Cell Survival (COS-1 cells; Table 7): 90.6% |
| COC(=O)c1ccc2c3c(n(CCCn4ccnc4)c(=O)c2c1)-c1ccccc1C3=O [Compound 68, Methyl 6-(3-(1H-Imidazol-1-yl)propyl)-5,11-dioxo-6,11-dihydro-5H-indeno[1,2-c]isoquinoline-3-carboxylate Hydrochloride] | inactive; also recorded: lack of activity |  |  |
| Cc1ccc2c3c(n(C)c(=O)c2c1)-c1ccccc1C3=O [Compound 36, 3,6-Dimethyl-5H-indeno[1,2-c]isoquinoline-5,11(6H)-dione] | not active |  |  |
| O=C1c2ccccc2-c2c1c1ccc(Br)cc1c(=O)n2CCCN1CCOCC1 [Compound 92, 3-Bromo-6-(3-morpholinopropyl)-5,11-dioxo-6,11-dihydro-5H-indeno[1,2-c]isoquinoline] | inactive |  | Max IR: maximum induction ratio observed (human RXRα): NA (NA: Max IR not determined because IR < 2.) |
| COc1cc2c3c(n(CCCN)c(=O)c2cc1OC)-c1ccc(F)cc1C3=O [Compound 160] |  |  | Max IR: maximum induction ratio observed (human RXRα): NA (NA: Max IR not determined because IR < 2.) |
| O=C1c2ccccc2-c2c1c1ccccc1c(=O)n2CCCn1ccnc1 [Compound 102, 5,6-Dihydro-6-(3-imidazolyl-1-propyl)-5,11-dioxo-11H-indeno[1,2-c]isoquinoline] | inactive |  | Max IR: maximum induction ratio observed (human RXRα): NA (NA: Max IR not determined because IR < 2.) |
| Cn1c2c(c3ccc(CCCC(=O)O)cc3c1=O)C(=O)c1ccccc1-2 [Compound 19, 5-(6-Methyl-5,11-dioxo-6,11-dihydro-5H-indeno[1,2-c]isoquinolin-3-yl)butanoic Acid] | inactive |  |  |
| CN(C)CCCn1c2c(c3ccc(Br)cc3c1=O)C(=O)c1ccccc1-2 [Compound 93, 3-Bromo-6-(3-(dimethylamino)propyl)-5,11-dioxo-6,11-dihydro-5H-indeno[1,2-c]isoquinoline] | active |  |  |
| NCCCCCn1c2c(c3ccccc3c1=O)C(=O)c1ccccc1-2 [Compound 81] |  | 7877048 |  |
| O=C(O)CCn1c2c(c3ccc(Br)cc3c1=O)C(=O)c1ccccc1-2 [Compound 97, Lithium 6(2-Carboxyethyl)-3-bromo-5,6-dihydro-5,11-dioxo-11H-indeno[1,2-c]isoquinoline] | inactive |  | Max IR: maximum induction ratio observed (human RXRα): NA (NA: Max IR not determined because IR < 2.) |
| NCCCCn1c2c(c3ccccc3c1=O)C(=O)c1ccccc1-2 [Compound 80] |  | 3320824 |  |
| CN(C)CCCn1c2c(c3ccccc3c1=O)C(=O)c1ccccc1-2 [Compound 103, 5,6-Dihydro-6-(3-(dimethylamino)-1-propyl)-5,11-dioxo-11Hindeno[1,2-c]isoquinoline] | active; also recorded: high activity |  |  |

— paper PMC3623729 (Journal of medicinal chemistry, 2013)
